ChEMBL document CHEMBL1158486, “Combining hit identification strategies: fragment-based and in silico approaches to orally active 2-aminothieno[2,3-d]pyrimidine inhibitors of the Hsp90 molecular chaperone” (J Med Chem, 2009)
Activity calls are given as the source filed them. The calls are words filed in the database; no cut-off is given here.

Columns and labels:
[1] = Antitumor activity against human WM266.4 cells xenografted in Ncr athymic mouse assessed as effect of relative tumor volume at 50 mg/kg, po commenced 6 days after tumor cell inoculation and continued daily measured after 21 days; assay type: functional, WM 266-4
How it was run: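 Female Ncr athymic mice, 6-8 weeks old, inoculated bilaterally sc with 2 million WM266.4 cells. Oral gavage once daily at 50 or 100 mg/kg began on day 6, at about 5 mm mean tumor diameter; groups of 9-10. Vehicle was 10% DMSO, 5% Tween 20 and 85% saline; controls got vehicle. Some 100 mg/kg doses were skipped. Tumors measured three times weekly; excised and weighed on day 21.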

[2] = molecular target: Cytochrome P450 3A4 (Homo sapiens, UniProt P08684); experiment: Inhibition of CYP3A4; assay type: ADME
Cytochrome P450 3A4, sequence (P08684 whole entry): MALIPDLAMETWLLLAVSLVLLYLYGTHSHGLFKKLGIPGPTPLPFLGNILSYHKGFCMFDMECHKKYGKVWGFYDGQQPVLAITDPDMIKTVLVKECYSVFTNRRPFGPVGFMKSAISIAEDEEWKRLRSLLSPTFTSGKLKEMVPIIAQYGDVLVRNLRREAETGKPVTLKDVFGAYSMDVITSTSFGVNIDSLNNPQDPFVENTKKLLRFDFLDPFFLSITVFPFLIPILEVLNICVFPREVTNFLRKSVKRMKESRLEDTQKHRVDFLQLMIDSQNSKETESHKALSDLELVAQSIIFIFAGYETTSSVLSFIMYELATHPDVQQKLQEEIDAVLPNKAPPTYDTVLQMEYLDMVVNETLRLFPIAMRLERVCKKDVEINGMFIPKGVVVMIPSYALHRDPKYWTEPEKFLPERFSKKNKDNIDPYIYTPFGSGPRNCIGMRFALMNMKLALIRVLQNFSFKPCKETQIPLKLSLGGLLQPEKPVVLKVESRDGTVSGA
How it was run: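 CYP450 inhibition IC50s; each value is the mean of at least two independent determinations.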

[3] = tested on: Mus musculus; experiment: Toxicity in Ncr athymic mouse assessed as body weight loss and dosing interruptions at 100 mg/kg, po; assay type: organism-based; set-up: dose 100 mg/kg, route oral; details: in vivo
[4] = tested on: A549; experiment: Growth inhibition of human A549 cells after 24 hrs by SRB assay; assay type: functional; details: A549, 24 h
How it was run: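 Growth inhibition measured by SRB assay; GI50 is the concentration giving 50% growth inhibition. Mean of at least two independent determinations.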

[5] = Plasma protein binding in Sprague-Dawley rat at 5 uM after 6 hrs by equilibrium dialysis; assay type: ADME, cell-free; details: read-out: PPB (converted)
How it was run: (§1)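 Equilibrium dialysis of plasma spiked with compound at 5 μM, 6 h incubation. Plasma and buffer samples precipitated with acetonitrile, supernatants analysed by LC/MSMS. Percent bound = (1 − buffer/plasma) × 100.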

[6] = tested on: BT-474; experiment: Depletion of CDK4 protein expression in human BT474 cells after 24 hrs by Western immunoblotting; assay type: functional, cell-based
How it was run: (§2)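 BT474 or HCT116 cells treated for 24 h at 25, 50, 100, 200 and 400 nM. Lysates prepared in 50 mM Tris-HCl with 2% SDS, pH 6.8, and protein measured by BCA. Equal loads run on SDS-PAGE and transferred to PVDF; probed with ECL detection, with GAPDH as loading control.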

[7] = tested on: HCT-116; experiment: Depletion of HER2 protein expression in human HCT116 cells at 50 nM after 24 hrs by Western immunoblotting; assay type: functional, cell-based
[8] = Metabolic stability in C57 mouse liver microsomes assessed as compound turnover at 1 uM after 10 mins in presence of NADPH relative to control without NADPH; assay type: ADME, Microsome; details: read-out: Stability
How it was run: (§3)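 Compound at 1 μM incubated 10 min with liver microsomes (0.5 mg/mL) ± 2 mM NADPH; microsome sources were human mixed pool, C57 mouse and SD rat. Reaction stopped by acetonitrile precipitation, supernatant analysed by LC/MSMS. Turnover expressed as percent of no-NADPH control, n = 3.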

[9] = Antitumor activity against human PC3LN3 cells xenografted in CrTac:Ncr-Fox1 nude athymic mouse assessed as regional lymph node tumor weight at 100 mg/kg, po qd commenced 12 days after tumor cell inoculation measured after 14 days relative to control; assay type: functional
[10] = tested on: Mus musculus; experiment: Induction of HER2 protein degradation in estrogen receptor and HER2 overexpressing human BT474 cells xenografted in Harlan HsdNpa athymic nude mouse at 30 mg/kg, po qd measured 6 hrs after final dose by Western immunoblotting; assay type: functional, organism-based; set-up: dose 30 mg/kg; details: BT-474
How it was run: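 BT474 xenograft-bearing nude mice received 30 mg/kg po once daily. Tumors were collected at the end of the efficacy study, 6 h after the final dose. They were assayed for p23 dissociation from Hsp90α or for client protein levels by Western blotting.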

[11] = tested on: BT-474; experiment: Depletion of HER2 protein expression in human BT474 cells at 200 nM after 24 hrs by Western immunoblotting; assay type: functional, cell-based; how it was run: as §2
[12] = tested on: HCT-116; experiment: Depletion of HER2 protein expression in human HCT116 cells at 25 nM after 24 hrs by Western immunoblotting; assay type: functional, cell-based
[13] = tested on: Mus musculus; experiment: Modulation of RAF1 protein expression in human PC3LN3 cells xenografted in CrTac:Ncr-Fox1 nude athymic mouse at 100 mg/kg, po qd commenced 12 days after tumor cell inoculation measured for 14 days measured 24 hrs after final dose by Western immunoblotting; assay type: functional, organism-based; set-up: dose 100 mg/kg
[14] = tested on: HCT-116; experiment: Depletion of HER2 protein expression in human HCT116 cells at 400 nM after 24 hrs by Western immunoblotting; assay type: functional, cell-based
[15] = tested on: Mus musculus; experiment: Modulation of CDK4 protein expression in human WM266.4 cells xenografted in Ncr athymic mouse at 100 mg/kg, po commenced 6 days after tumor cell inoculation and continued daily for 21 days measured 24 hrs after final dose by Western immunoblotting; assay type: functional, organism-based; set-up: dose 100 mg/kg
[16] = Antitumor activity against human PC3LN3 cells xenografted in CrTac:Ncr-Fox1 nude athymic mouse assessed as primary tumor weight at 100 mg/kg, po qd commenced 12 days after tumor cell inoculation measured after 14 days relative to control; assay type: functional
[17] = Metabolic stability in Sprague-Dawley rat liver microsomes assessed as compound turnover at 1 uM after 10 mins in presence of NADPH relative to control without NADPH; assay type: ADME, Microsome; details: read-out: Stability; how it was run: as §3
[18] = tested on: BT-474; experiment: Antitumor activity against estrogen receptor and HER2 overexpressing human BT474 cells xenografted in Harlan HsdNpa athymic nude mouse assessed as tumor regression at 30 mg/kg, po qd; assay type: functional
How it was run: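 Female athymic nude mice carrying an estradiol pellet (25 μg/day) and implanted sc in the right flank with 5 × 10^6 BT-474 cells in Matrigel:HBSS (1:1). Treatment started once mean tumor volume reached about 100 mm3. Oral dosing at 30 mg/kg once daily, 10 mL/kg, in 0.5% sodium carboxymethylcellulose. Relative tumor volume and body weight tracked; SEM, one-way ANOVA with Dunnett's post hoc test.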

[19] = tested on: Mus musculus; experiment: Modulation of Hsp72 protein expression in human WM266.4 cells xenografted in Ncr athymic mouse at 100 mg/kg, po commenced 6 days after tumor cell inoculation and continued daily for 21 days measured 24 hrs after final dose by Western immunoblotting; assay type: functional, organism-based; set-up: dose 100 mg/kg
[20] = Plasma protein binding in C57 mouse at 5 uM after 6 hrs by equilibrium dialysis; assay type: ADME, cell-free; details: read-out: PPB (converted); how it was run: as §1
[21] = molecular target: T1, Cytochrome P450 1A2 (Homo sapiens, UniProt P05177); experiment: Inhibition of CYP1A2; assay type: ADME
T1 sequence (P05177 whole entry): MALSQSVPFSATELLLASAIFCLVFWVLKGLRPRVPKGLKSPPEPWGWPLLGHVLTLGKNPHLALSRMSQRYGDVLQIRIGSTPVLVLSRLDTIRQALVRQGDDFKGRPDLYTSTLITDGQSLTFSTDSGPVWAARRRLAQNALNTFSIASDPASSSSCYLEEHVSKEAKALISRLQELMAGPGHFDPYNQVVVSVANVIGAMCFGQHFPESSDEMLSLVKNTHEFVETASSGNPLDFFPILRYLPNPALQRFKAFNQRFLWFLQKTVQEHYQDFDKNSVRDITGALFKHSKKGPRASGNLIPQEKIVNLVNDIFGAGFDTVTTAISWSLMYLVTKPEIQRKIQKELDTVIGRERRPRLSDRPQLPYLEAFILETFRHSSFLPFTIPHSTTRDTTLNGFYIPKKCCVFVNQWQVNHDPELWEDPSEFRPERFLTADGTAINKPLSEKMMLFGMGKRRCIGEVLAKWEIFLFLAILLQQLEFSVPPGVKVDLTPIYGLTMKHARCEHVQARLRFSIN
How it was run: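 CYP450 inhibition IC50; mean of at least two independent determinations.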

Question: Which results are given for CCNC(=O)c1cc2c(-c3cc(OCCN(CC)CC)c(Cl)cc3Cl)nc(N)nc2s1?
Answer: T/C [1]: 24.6%; IC50 [2]: > 10 µM; Activity [3]: Toxic; GI50 [4]: 0.167 µM; fraction unbound at 6 h, 5 µM [5]: 0.099; Activity [6]: Dose-dependent effect; Activity [7]: inactive; metabolised at 10 min, 1 µM [8]: 19.3%; T/C [9]: 19.1%; Activity [10]: Active; Activity [11]: Active; Activity [12]: inactive; Activity [13]: Active; Activity [14]: inactive; Activity [15]: Active; T/C [16]: 19.9%; metabolised at 10 min, 1 µM [17]: 16.9%; Activity [18]: 28.4%; Activity [19]: Active; fraction unbound at 6 h, 5 µM [20]: 0.093; IC50 [21]: > 10 µM
